Source: ChEMBL document CHEMBL3526043, “Application of quantitative NMR in pharmacological evaluation of biologically generated metabolites: implications in drug discovery” (Drug Metab Dispos, 2011)

Experiments:
[1] = system: Liver microsome; assay: Drug metabolism in Sprague-Dawley rat liver microsomes assessed as hydroxylated product formation after 60 mins by LC-MS analysis; type: ADME; conditions: 1 h
How it was run: (§1)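 Single enantiomers incubated with male rat, cynomolgus monkey or human liver microsomes (1 mg/mL) plus cytosol (2 mg/mL). Cofactors: NADPH 5 mM, MgCl2 8 mM, GSH 2 mM and UDPGA 2 mM, in 0.1 M phosphate, pH 7.4, at 37 °C for 60 min. Precipitated with 2% formic acid in acetonitrile, dried, reconstituted, and analysed by LC/MS (C18, 10–40% acetonitrile/5 mM ammonium acetate).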

[2] = system: Liver microsome; assay: Drug level in human liver microsomes treated with 1-(4-(4-(3-oxa-8-azabicyclo[3.2.1]octan-8-yl)-6-morpholino-1,3,5-triazin-2-yl)phenyl)-3-(pyridin-4-yl)urea at 0.02 mM after 60 mins by 1H-13C-HSQC spectra analysis; type: ADME; conditions: 20 µM
How it was run: (§2)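 Human liver microsomes at 1 mg/mL protein with substrate at 0.02 mM, 5 mM NADPH and 8 mM MgCl2 in 0.1 M potassium phosphate, pH 7.4. Incubated at 37 °C for 60 min. Stopped with 2% formic acid in acetonitrile and centrifuged. Metabolite isolated by semi-preparative C18 HPLC, then characterised by LC/MS (C18, acetonitrile/5 mM ammonium acetate gradient) and NMR.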

[3] = Retention time of the compound by HPLC analysis; type: physicochemical
[4] = system: Liver microsome; assay: Drug metabolism in human liver microsomes assessed as hydroxylated product formation after 60 mins by LC-MS analysis; type: ADME; conditions: 1 h; how it was run: as §1
[5] = Drug metabolism in cynomolgus monkey liver microsomes assessed as hydroxylated product formation after 60 mins by LC-MS analysis; type: ADME, Macaca fascicularis; conditions: 1 h; how it was run: as §1
[6] = molecular target: Phosphatidylinositol 4,5-bisphosphate 3-kinase catalytic subunit alpha isoform (Homo sapiens) (UniProt P42336); assay: Binding affinity to PI3K-alpha (unknown origin) by fluorescence polarization assay
[7] = molecular target: Phosphatidylinositol 4,5-bisphosphate 3-kinase catalytic subunit gamma isoform (Homo sapiens) (UniProt P48736); assay: Binding affinity to PI3K-gamma (unknown origin) by fluorescence polarization assay
[8] = Systemic clearance in Sprague-Dawley rat at 2 mg/kg, iv administered as bolus dose; type: ADME, organism-based; set-up: dose 2 mg/kg, route intravenous; conditions: in vivo
How it was run: (§3)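 Male Sprague-Dawley rats (n=3 per group), jugular/femoral cannulated, fed. Single IV bolus of 2 mg/kg in 5% dextrose/0.5% lactic acid, pH 3.5, at 1 mL/kg. Jugular blood sampled 0–1440 min into EDTA. Plasma measured by LC/MS/MS (LOQ 1 ng/mL, BLQ set to zero). Non-compartmental analysis with linear trapezoidal AUC; CL = Dose/AUC0-∞, Vdss = MRT·CL, t1/2 = 0.693/λ.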

[9] = Volume of distribution at steady state in Sprague-Dawley rat at 2 mg/kg, iv administered as bolus dose; type: ADME, organism-based; set-up: dose 2 mg/kg, route intravenous; conditions: in vivo, read-out: Vdss; how it was run: as §3
[10] = AUC (0 to infinity) in Sprague-Dawley rat at 2 mg/kg, iv administered as bolus dose; type: ADME, organism-based; set-up: time infinity, dose 2 mg/kg, route intravenous; conditions: plasma; how it was run: as §3
[11] = Elimination half life in Sprague-Dawley rat at 2 mg/kg, iv administered as bolus dose; type: ADME, organism-based; set-up: dose 2 mg/kg, route intravenous; conditions: in vivo, read-out: beta t1/2 (converted); how it was run: as §3
[12] = system: Rattus norvegicus; assay: Drug level in Sprague-Dawley rat at 2 mg/kg, iv; conditions: in vivo
[13] = system: Liver microsome; assay: Drug metabolism in human liver microsomes assessed as (rac)-1-(4-(4-(6-hydroxy-3-oxa-8-azabicyclo[3.2.1]octan-8-yl)-6-morpholino-1,3,5-triazin-2-yl)phenyl)-3-(pyridin-4-yl)urea formation at 0.02 mM after 60 mins by LC-MS analysis; type: ADME; conditions: 1 h, 20 µM
How it was run: (§4)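 Parent at 0.02 mM was incubated with human liver microsomes (1 mg/mL protein) in 0.1 M potassium phosphate pH 7.4 with 5 mM NADPH and 8 mM MgCl₂, at 37 °C for 60 min. Reactions were quenched with 2% formic acid in acetonitrile and the metabolite isolated by semi-preparative C18 HPLC. Identity was checked by LC/MS on C18 with an acetonitrile/5 mM ammonium acetate gradient.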

[14] = Drug metabolism in cynomolgus monkey liver microsomes assessed as (rac)-1-(4-(4-(6-hydroxy-3-oxa-8-azabicyclo[3.2.1]octan-8-yl)-6-morpholino-1,3,5-triazin-2-yl)phenyl)-3-(pyridin-4-yl)urea formation at 0.02 mM after 60 mins by LC-MS analysis; type: ADME, Macaca fascicularis; conditions: 1 h, 20 µM
[15] = molecular target: Serine/threonine-protein kinase mTOR (Homo sapiens) (UniProt P42345); assay: Binding affinity to mTOR (unknown origin) by DELFIA
[16] = system: Liver microsome; assay: Drug metabolism in human liver microsomes assessed as (1R,5R,6R)-1-(4-(4-(6-hydroxy-3-oxa-8-azabicyclo[3.2.1]octan-8-yl)-6-morpholino-1,3,5-triazin-2-yl)phenyl)-3-(pyridin-4-yl)urea formation at 0.02 mM after 60 mins by 1H-13C-HSQC spectra analysis; type: ADME; conditions: 20 µM; how it was run: as §4
[17] = system: Liver microsome; assay: Drug metabolism in human liver microsomes assessed as (1R,5R,6R)-1-(4-(4-(6-hydroxy-3-oxa-8-azabicyclo[3.2.1]octan-8-yl)-6-morpholino-1,3,5-triazin-2-yl)phenyl)-3-(pyridin-4-yl)urea formation at 0.02 mM after 60 mins by 1H-13C-HSQC spectra analysis; conditions: 20 µM
[18] = system: Liver microsome; assay: Drug level in human liver microsomes treated with 1-(4-(4-(3-oxa-8-azabicyclo[3.2.1]octan-8-yl)-6-morpholino-1,3,5-triazin-2-yl)phenyl)-3-(pyridin-4-yl)urea at 0.02 mM after 60 mins by LC-MS analysis; type: ADME; conditions: 1 h, 20 µM; how it was run: as §2
[19] = Drug level in cynomolgus monkey liver microsomes treated with 1-(4-(4-(3-oxa-8-azabicyclo[3.2.1]octan-8-yl)-6-morpholino-1,3,5-triazin-2-yl)phenyl)-3-(pyridin-4-yl)urea at 0.02 mM after 60 mins by LC-MS analysis; type: ADME, Macaca fascicularis; conditions: 1 h, 20 µM
[20] = system: Liver microsome; assay: Drug level in human liver microsomes treated with 1-(4-(4-(3-oxa-8-azabicyclo[3.2.1]octan-8-yl)-6-morpholino-1,3,5-triazin-2-yl)phenyl)-3-(pyridin-4-yl)urea by NMR analysis; type: ADME
How it was run: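 Metabolite isolated from the human liver microsome incubation and quantified by 1H NMR. A calibration curve was built from parent-compound spectra at 5 concentrations, using the averaged integration of aromatic protons (δ 8.37, 8.30, 7.55, 7.44). Metabolite concentration was read from that curve; spectra were referenced to residual solvent.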

Phosphatidylinositol 4,5-bisphosphate 3-kinase catalytic subunit alpha isoform (Homo sapiens), sequence (P42336 whole entry, canonical isoform): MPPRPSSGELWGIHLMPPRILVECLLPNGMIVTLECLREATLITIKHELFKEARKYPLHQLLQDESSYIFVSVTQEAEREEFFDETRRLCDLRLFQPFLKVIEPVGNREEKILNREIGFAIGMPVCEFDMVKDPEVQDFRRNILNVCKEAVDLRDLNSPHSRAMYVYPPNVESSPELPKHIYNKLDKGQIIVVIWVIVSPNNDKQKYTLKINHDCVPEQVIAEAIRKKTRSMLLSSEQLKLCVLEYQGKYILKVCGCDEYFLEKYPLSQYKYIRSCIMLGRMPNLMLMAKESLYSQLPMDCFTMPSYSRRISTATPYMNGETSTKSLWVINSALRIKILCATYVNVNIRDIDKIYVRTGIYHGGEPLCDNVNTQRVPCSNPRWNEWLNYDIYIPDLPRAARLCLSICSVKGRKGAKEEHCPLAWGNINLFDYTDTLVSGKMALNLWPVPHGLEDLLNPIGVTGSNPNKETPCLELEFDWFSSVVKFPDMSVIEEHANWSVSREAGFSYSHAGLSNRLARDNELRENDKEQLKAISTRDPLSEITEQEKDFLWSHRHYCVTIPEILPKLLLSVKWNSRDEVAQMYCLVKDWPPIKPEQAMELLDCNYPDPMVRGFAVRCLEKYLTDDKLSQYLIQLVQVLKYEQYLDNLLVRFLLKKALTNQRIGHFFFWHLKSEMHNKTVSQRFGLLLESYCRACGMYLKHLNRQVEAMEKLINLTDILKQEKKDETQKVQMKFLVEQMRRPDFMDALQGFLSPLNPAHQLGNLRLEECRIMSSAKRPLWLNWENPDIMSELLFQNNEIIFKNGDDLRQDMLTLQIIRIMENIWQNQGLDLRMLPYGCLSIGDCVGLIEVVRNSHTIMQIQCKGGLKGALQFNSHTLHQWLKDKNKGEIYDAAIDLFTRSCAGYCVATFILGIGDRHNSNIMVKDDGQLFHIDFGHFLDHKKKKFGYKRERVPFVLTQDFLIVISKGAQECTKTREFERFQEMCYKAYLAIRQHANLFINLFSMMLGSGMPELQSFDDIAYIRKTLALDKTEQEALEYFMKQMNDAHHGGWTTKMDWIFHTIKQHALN
Phosphatidylinositol 4,5-bisphosphate 3-kinase catalytic subunit gamma isoform (Homo sapiens), sequence (P48736 whole entry, looked up, canonical isoform): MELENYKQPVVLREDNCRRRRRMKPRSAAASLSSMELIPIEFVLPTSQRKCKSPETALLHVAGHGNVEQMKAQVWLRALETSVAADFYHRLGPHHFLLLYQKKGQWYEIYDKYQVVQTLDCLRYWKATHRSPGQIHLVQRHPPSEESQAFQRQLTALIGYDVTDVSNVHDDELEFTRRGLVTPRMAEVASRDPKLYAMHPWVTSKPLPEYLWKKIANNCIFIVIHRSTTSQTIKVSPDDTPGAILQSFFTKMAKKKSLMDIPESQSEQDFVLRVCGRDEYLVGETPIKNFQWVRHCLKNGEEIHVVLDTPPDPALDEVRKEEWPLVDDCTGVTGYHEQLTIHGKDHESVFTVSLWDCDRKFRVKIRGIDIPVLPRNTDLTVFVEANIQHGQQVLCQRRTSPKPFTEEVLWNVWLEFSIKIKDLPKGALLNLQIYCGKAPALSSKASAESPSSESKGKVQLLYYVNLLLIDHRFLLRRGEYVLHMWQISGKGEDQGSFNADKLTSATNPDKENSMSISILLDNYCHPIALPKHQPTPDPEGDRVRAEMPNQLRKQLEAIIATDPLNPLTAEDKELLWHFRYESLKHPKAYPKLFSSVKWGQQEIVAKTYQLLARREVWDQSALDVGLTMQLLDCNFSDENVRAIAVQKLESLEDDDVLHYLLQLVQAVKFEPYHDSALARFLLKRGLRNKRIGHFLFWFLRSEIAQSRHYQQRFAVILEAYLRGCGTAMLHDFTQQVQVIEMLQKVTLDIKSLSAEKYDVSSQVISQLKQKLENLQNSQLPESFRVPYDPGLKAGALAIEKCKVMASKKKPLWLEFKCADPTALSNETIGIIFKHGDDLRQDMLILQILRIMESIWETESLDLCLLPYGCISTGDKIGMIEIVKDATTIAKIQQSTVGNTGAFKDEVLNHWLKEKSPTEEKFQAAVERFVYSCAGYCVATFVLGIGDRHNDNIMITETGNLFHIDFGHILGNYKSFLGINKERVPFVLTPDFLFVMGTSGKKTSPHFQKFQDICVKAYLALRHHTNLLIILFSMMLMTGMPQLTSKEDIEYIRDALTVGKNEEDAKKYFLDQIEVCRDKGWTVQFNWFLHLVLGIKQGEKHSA

| Drug metabolism [13] | Drug metabolism [14] | Drug metabolism [16] | Drug metabolism [17] | Compound | Stability [1] | Drug metabolism [2] | Retention_time [3] | Drug metabolism [4] | Drug metabolism [5] | Activity [6] | Activity [7] | clearance [8] | Vd [9] | AUC(0-inf) [10] | half-life [11] | Drug uptake [12] | Activity [15] | Drug metabolism [18] | Drug metabolism [19] | Drug uptake [20] |
| --- | --- | --- | --- | --- | --- | --- | --- | --- | --- | --- | --- | --- | --- | --- | --- | --- | --- | --- | --- | --- |
|  |  |  |  | O=C(Nc1ccncc1)Nc1ccc(-c2nc(N3CCOCC3)nc(N3[C@H]4COC[C@@H]3[C@H](O)C4)n2)cc1 | Stable | metabolite_detected | 10.2 min | metabolite_not_detected | metabolite_not_detected | 4 nM | 50 nM | 107 mL/min/kg | 1.5 L/kg | 315 ng·h/mL | 42 min | metabolite_not_detected |  |  |  |  |
| metabolite_detected | metabolite_detected | metabolite_detected | metabolite_detected | O=C(Nc1ccncc1)Nc1ccc(-c2nc(N3CCOCC3)nc(N3C4CCC3COC4)n2)cc1 [PKI-179] |  |  |  |  |  | 8 nM | 51 nM | 38.3 mL/min/kg | 2.4 L/kg | 867 ng·h/mL | 54 min | metabolite_not_detected | 0.5 nM |  |  |  |
|  |  |  |  | O=C(Nc1ccncc1)Nc1ccc(-c2nc(N3CCOCC3)nc(N3[C@@H]4COC[C@H]3[C@@H](O)C4)n2)cc1 | Stable | metabolite_detected | 13.4 min | metabolite_detected | metabolite_detected | 9 nM | 93 nM | 123 mL/min/kg | 0.9 L/kg | 283 ng·h/mL | 12 min | metabolite_not_detected |  |  |  |  |
|  |  |  |  | O=C(Nc1ccncc1)Nc1ccc(-c2nc(N3CCOCC3)nc(N3C4COCC3C(O)C4)n2)cc1 (racemic) |  |  |  |  |  | 4 nM | 33 nM |  |  |  |  |  | 0.8 nM | metabolite_detected | metabolite_detected | 1.72 mM |
